Bounds are passed on as bounds.

Results on 23 compounds are retold here after ChEMBL document CHEMBL1142970, “Inhibition of secreted phospholipase A2. 4-glycerol derivatives of 4,5-dihydro-3-(4-tetradecyloxybenzyl)-1,2,4-4H-oxadiazol-5-one with broad activities” (J Med Chem, 2007).

Series [1] deals with Phospholipase A2, major isoenzyme (Sus scrofa, UniProt P00592). The series can be described thus: Inhibition of pig group IB PLA2 by fluorimetric assay. Put shortly: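 Porcine pancreatic sPLA2, 60 ng per 1 mL, in 50 mM Tris-HCl pH 7.5, 100 mM NaCl, 1 mM EGTA, 0.1% fatty acid-free BSA, 2 µM pyrene substrate β-pyC-10-PG. Inhibitor in ethanol or DMSO added after BSA. Activity as µmol hydrolyzed/min/mg, giving 50%-inhibition concentration.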
Chain of Phospholipase A2, major isoenzyme (P00592 whole entry): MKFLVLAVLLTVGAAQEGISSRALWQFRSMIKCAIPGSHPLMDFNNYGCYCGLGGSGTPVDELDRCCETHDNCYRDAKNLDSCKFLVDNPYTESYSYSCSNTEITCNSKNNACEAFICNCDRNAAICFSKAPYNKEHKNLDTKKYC

Series [2] has as its target T1, Phospholipase A2, membrane associated (Homo sapiens, UniProt P14555).
T1 sequence (P14555 whole entry): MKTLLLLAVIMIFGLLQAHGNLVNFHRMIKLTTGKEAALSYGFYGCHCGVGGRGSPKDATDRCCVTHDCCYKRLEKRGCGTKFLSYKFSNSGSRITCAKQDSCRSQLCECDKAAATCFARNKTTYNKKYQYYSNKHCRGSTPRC
The series can be described thus: Inhibition of human group IIA PLA2 by fluorimetric assay. Summed up: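 Fluorimetric (Radvanyi method): 1 ng synthetic hGIIA sPLA2 in 1 mL of 50 mM Tris-HCl pH 7.5, 100 mM NaCl, 1 mM EGTA, 0.1% fatty acid-free BSA, 2 µM β-pyC-10-PG. Inhibitor added in ethanol or DMSO after BSA. Reaction started with 10 mM CaCl2 (final), fluorescence rise followed 2 min.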

Series [3] in a line: Lipophilicity, log P of the compound. The format is physicochemical. As to conditions: octanol/water. Put shortly: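 log P calculated from Rekker's hydrophobic fragmental constants.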
A further series concerns the target Phospholipase A2 (Homo sapiens, UniProt P04054). Nature of the series: Inhibition of human group IB PLA2 in [3H]oleate-labeled Escherichia coli membrane by radiometric assay. Summed up: (§1)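 Incubation 30-60 min, time adjusted for linear hydrolysis. Stopped with 0.1 M EDTA pH 8.0/1% BSA, centrifuged 10 000g, supernatant counted. Enzyme-free controls subtracted. IC50 obtained after 10 µM screen.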

The target in series [4] is T1, Phospholipase A2, membrane associated. Nature of the series: Inhibition of human group IIA PLA2 in [3H]oleate-labeled Escherichia coli membrane by radiometric assay. Put shortly:
as §1

A further series concerns the target T2, Phospholipase A2 group V (Homo sapiens, UniProt P39877).
T2 sequence (P39877 whole entry): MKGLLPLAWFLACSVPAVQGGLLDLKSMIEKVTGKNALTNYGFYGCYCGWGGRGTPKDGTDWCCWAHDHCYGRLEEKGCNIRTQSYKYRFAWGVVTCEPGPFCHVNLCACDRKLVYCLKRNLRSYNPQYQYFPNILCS
The series can be described thus: Inhibition of human group V PLA2 in [3H]oleate-labeled Escherichia coli membrane by radiometric assay. Put shortly: as §1

Series [5] addresses T3, Group 10 secretory phospholipase A2 (Homo sapiens, UniProt O15496).
T3 sequence (O15496 whole entry): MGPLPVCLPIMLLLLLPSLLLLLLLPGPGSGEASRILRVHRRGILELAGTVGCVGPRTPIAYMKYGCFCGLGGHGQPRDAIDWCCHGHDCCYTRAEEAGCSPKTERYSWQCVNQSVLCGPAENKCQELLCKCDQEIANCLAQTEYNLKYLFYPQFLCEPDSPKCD
The series can be described thus: Inhibition of human group X PLA2 in [3H]oleate-labeled Escherichia coli membrane by radiometric assay. Put shortly:
as §1

Chain of Phospholipase A2 (P04054 whole entry): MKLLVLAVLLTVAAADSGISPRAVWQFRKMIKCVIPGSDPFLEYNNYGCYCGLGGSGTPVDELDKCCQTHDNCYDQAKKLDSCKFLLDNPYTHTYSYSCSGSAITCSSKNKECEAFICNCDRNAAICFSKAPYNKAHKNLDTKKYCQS

As for `CCCCCCCCCCCCCCOc1ccc(Cc2noc(=O)[nH]2)cc1`, the IC50 in series [1] is above 100 µM; in series [2], 4 µM. In addition, the logP in series [3] (read-out: LogP) was determined as 7.08.
For the compound `CCCCCCCCCCCCCCO[C@@H](COc1ccc(-c2nc(=O)o[nH]2)cc1)COC(c1ccccc1)(c1ccccc1)c1ccccc1`, the IC50 is above 50 µM in series [1] and 0.33 µM in series [2]. Further, the logP in series [3] was 11.8.
Consider `CCCCCCCCCCCCCCOC(COCCCCCCCCCC)COc1ccc(-c2nc(=O)o[nH]2)cc1` (stereo not drawn), for which the IC50 was above 100 µM in series [1]; 0.28 µM in series [2]; 10 µM against Phospholipase A2; 1 µM in series [4]; 0.55 µM against Phospholipase A2 group V; 1 µM in series [5]. This compound also displayed a logP in series [3] of 11.5.
For `Cc1c(C(=O)C(N)=O)c2c(OCC(=O)O)cccc2n1Cc1ccccc1-c1ccccc1`, the IC50 at Phospholipase A2 was 3.3 µM; in series [4], 0.18 µM; against Phospholipase A2 group V it was 0.27 µM; in series [5], 4.57 µM.
Turning to `CCCCCCCCCCCCCCOC(COc1ccc(Cc2nc(=O)o[nH]2)cc1)COc1ccc(Cc2nc(=O)o[nH]2)cc1`, the figures for the IC50 in series [1] and in series [2] were 39.9 µM and 2.1 µM, respectively. Besides, in series [3] (read-out: LogP), the logP stood at 7.64.
In the same order, the values of `CCCCCCCCCCCCCCOC(COc1ccc(-c2nc(=O)o[nH]2)cc1)COc1ccc(-c2nc(=O)o[nH]2)cc1` are above 100 µM, 47.7 µM and 7.05.
In the same order, the values of `CCCCCOC(COc1ccc(Cc2noc(=O)[nH]2)cc1)COc1ccc(Cc2noc(=O)[nH]2)cc1` are above 100 µM, 30.5 µM and 2.97.
In the same order, the values of `O=c1nc(-c2ccc(OCC(COCCCCc3ccccc3)OCCCCc3ccccc3)cc2)[nH]o1` (racemic) are above 100 µM, 76.7 µM and 6.51.
In the case of `CCCCCCCOCC(COc1ccc(Cc2noc(=O)[nH]2)cc1)OCCCCCCC` (racemic), the IC50 in series [1] is above 100 µM; in series [2], 11.6 µM. Further, in series [3] (read-out: LogP), the logP amounted to 7.12.
Turning to `CCCCCCCCCOCC(COc1ccc(Cc2noc(=O)[nH]2)cc1)OCCCCCCCCC` (racemic), the values for the IC50 in series [1] and in series [2] were above 100 µM and 2.7 µM, respectively. Moreover, the logP in series [3] came to 9.18.
On to `CCCCCCCCCCCCCCOC(CO)COc1ccc(-c2noc(=O)[nH]2)cc1` (racemic), for which the IC50 is above 100 µM in series [1] and 56 µM in series [2]. In addition, in series [3] (read-out: LogP), the logP is 6.59.
Regarding `CCCCCCCCCCCCCCOC(COc1ccc(-c2noc(=O)[nH]2)cc1)COC(c1ccccc1)c1ccccc1` (racemic), the IC50 in series [1] amounted to 5.6 µM; in series [2], 0.28 µM; at Phospholipase A2, 18 µM; in series [4], 5 µM; against Phospholipase A2 group V, 2 µM; in series [5], 5.3 µM. In series [3], this compound had a logP of 10.1.
On to `CCCCCCCCCCCCCCOCC(COc1ccc(Cc2nc(=O)o[nH]2)cc1)Oc1ccc(Cc2nc(=O)o[nH]2)cc1` (racemic), for which the IC50 in series [1] was 57.8 µM; in series [2], 3.1 µM. In addition, the logP in series [3] (read-out: LogP) is 7.64.
In the same order, the values of `CCCCCCCCCCCCCCOC(COCc1cccc(OC)c1)COc1ccc(-c2nc(=O)o[nH]2)cc1` (racemic) are 39 µM, 2.2 µM and 8.56.
Take `CCCCCCCCCCCCCCOC(COCc1ccccc1)COc1ccc(-c2noc(=O)[nH]2)cc1` (racemic): the IC50 in series [1] was above 25 µM; in series [2], 14.8 µM; against Phospholipase A2, above 100 µM; in series [4], above 100 µM; at Phospholipase A2 group V, above 100 µM; in series [5], 14 µM. Also, the logP in series [3] (read-out: LogP) amounted to 8.48.
Regarding `CCCCCCCCCCCCCCOC(COCC)COc1ccc(-c2noc(=O)[nH]2)cc1` (racemic), the IC50 in series [1] was above 40 µM; in series [2], 29.8 µM. For the same compound, the logP in series [3] (read-out: LogP) amounted to 7.34.
In the same order, the values of `CCCCCCCCCCCCCCOC(COCCCCC)COc1ccc(-c2noc(=O)[nH]2)cc1` (racemic) are above 100 µM, 8.3 µM and 8.72.
Take `CCCCCCCCCCCCCCCCCCOC(COCc1ccc(C#N)cc1)COc1ccc(Cc2noc(=O)[nH]2)cc1` (racemic): the IC50 stood at 36.6 µM in series [1]; 0.15 µM in series [2]; 8.7 µM on Phospholipase A2; 1.15 µM in series [4]; 1 µM at Phospholipase A2 group V; 0.9 µM in series [5]. The same compound registered a logP in series [3] of 11.
For the compound `CCCCCCCCCCCCCCOC(COCCCCc1ccccc1)COc1ccc(-c2noc(=O)[nH]2)cc1` (racemic), the IC50 turned out to be 2.2 µM in series [1]; 0.29 µM in series [2]; 15 µM on Phospholipase A2; 26 µM in series [4]; 22 µM at Phospholipase A2 group V; 12 µM in series [5]. In series [3], this compound showed a logP of 10.
As to `CCCCCCCCCCCCCCOC(COCc1ccc(C#N)cc1)COc1ccc(Cc2nc(=O)o[nH]2)cc1` (racemic), the IC50 in series [1] turned out to be 9.6 µM; in series [2] it was 1.1 µM; at Phospholipase A2, 7.6 µM; in series [4], 7.6 µM; against Phospholipase A2 group V, 1.73 µM; in series [5], 5 µM. The logP in series [3] (read-out: LogP) was determined as 8.94.
As to `CCCCCCCCCCCCCCOC(COc1ccc(-c2noc(=O)[nH]2)cc1)COC(c1ccccc1)(c1ccccc1)c1ccccc1` (racemic), the IC50 in series [1] is above 50 µM; in series [2], 0.9 µM; against Phospholipase A2, 5.75 µM; in series [4], 2 µM; against Phospholipase A2 group V, 0.66 µM; in series [5], 1.25 µM. In series [3], this compound returned a logP of 11.8.
Regarding `CCCCCCCOCC(COc1ccc(-c2noc(=O)[nH]2)cc1)OCCCCCCC` (racemic), the IC50 in series [1] is above 100 µM; in series [2], 50.9 µM. The logP in series [3] (read-out: LogP) came to 6.3.
In the same order, the values of `CCCCCCCCCCCCCCOCC(COc1ccc(-c2noc(=O)[nH]2)cc1)Oc1ccc(-c2noc(=O)[nH]2)cc1` (racemic) are 63.6 µM, 21 µM and 7.05.

A word on the IC50: it is the concentration at which inhibition is half-maximal. Read a high IC50 as a need for much substance. The logP is a log measure of how a compound divides between an organic and an aqueous phase.
